How the values were obtained:
[1] = tested on: Human immunodeficiency virus 1; assay: Antiviral activity against wild type HIV1 NL4-3 infected in human TZM-bl cells after 48 hrs by luciferase reporter gene assay; type: functional, organism-based; details: Human immunodeficiency virus 1, NL4-3, TZM-bl
Method in brief: (§1)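 Single-round infection of TZM-bl cells (NL4-3 or RTMDR1 strain), with luciferase reporter read-out. Virus at 200 TCID50 was mixed with eight four-fold serial dilutions of sample in growth medium, then incubated 48 h. Luciferase was read by luminometer. EC50 is the concentration giving a 50% drop in RLU versus virus control after background subtraction. Values are means of at least three independent experiments.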

[2] = Cytotoxicity against human TZM-bl cells by CytoTox-Glo assay; type: cell-based
[3] = Selectivity index, ratio of CC50 for human TZM-bl cells to EC50 for wild type HIV1 NL4-3 infected in human TZM-bl cells; type: toxicity, cell-based; details: read-out: Ratio CC50/EC50
Method in brief: (§2)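 Selectivity index is CC50 ÷ EC50. CC50 came from the CytoTox-Glo cytotoxicity kit run per the maker's protocol in TZM-bl cells. EC50 came from the 48 h single-round TZM-bl luciferase infection assay (200 TCID50 virus, eight four-fold dilutions) against the NL4-3 or RTMDR1 strain. Values are averaged from at least three independent experiments.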

[4] = tested on: Human immunodeficiency virus 1; assay: Antiviral activity against drug-resistance HIV1 RTMDR1 infected in human TZM-bl cells after 48 hrs by luciferase reporter gene assay; type: functional, organism-based; details: Human immunodeficiency virus 1, RTMDR1, TZM-bl; method in brief: as §1
[5] = Selectivity index, ratio of CC50 for human TZM-bl cells to EC50 for drug-resistance HIV1 RTMDR1 infected in human TZM-bl cells; type: toxicity, cell-based; details: read-out: Ratio CC50/EC50; method in brief: as §2
[6] = tested on: Human immunodeficiency virus 1; assay: Ratio of 2-EDCP EC50 to compound EC50 for wild type HIV1 NL4-3 infected in human TZM-bl cells; type: functional
[7] = tested on: Human immunodeficiency virus 1; assay: Antiviral activity against wild type HIV1; type: functional, organism-based
[8] = tested on: Human immunodeficiency virus 1; assay: Antiviral activity against drug-resistance HIV1; type: functional, organism-based

Q: Which EC50 [1] does the source give for `COc1cc2c(c3oc4cc(C#N)ccc4c(=O)c13)[C@@H](OC(=O)C13CCC(C)(C(=O)O1)C3(C)C)[C@@H](OC(=O)C13CCC(C)(C(=O)O1)C3(C)C)C(C)(C)O2` (stereo partly drawn) here?
A: Its EC50 is 200 nM.

Q: And the CC50 [2]?
A: The CC50 was 9080 nM.

Q: And the selectivity ratio [3]?
A: The selectivity ratio was 45.4.

Q: With `COc1cc2c(c3oc4ccc(C#N)cc4c(=O)c13)[C@@H](OC(=O)C13CCC(C)(C(=O)O1)C3(C)C)[C@@H](OC(=O)C13CCC(C)(C(=O)O1)C3(C)C)C(C)(C)O2` (stereo partly drawn) as the molecule, how does the EC50 [1] read?
A: Its EC50 is 290 nM.

Q: And the CC50 [2]?
A: Its CC50 is greater than 13800 nM.

Q: What about the selectivity ratio [3] of the same molecule?
A: Its selectivity ratio is greater than 47.8.

Q: With `COc1cc2c(c3oc4ccccc4c(=O)c13)[C@@H](OC(=O)C13CCC(C)(C(=O)O1)C3(C)C)[C@@H](OC(=O)C13CCC(C)(C(=O)O1)C3(C)C)C(C)(C)O2` (stereo partly drawn) as the molecule, how does the EC50 [1] read?
A: Its EC50 is 63 nM.

Q: What about the CC50 [2] of the same molecule?
A: Its CC50 is greater than 14300 nM.

Q: And the selectivity ratio [3]?
A: Its selectivity ratio is greater than 227.

Q: And the EC50 [4]?
A: Its EC50 is 74 nM.

Q: What about the selectivity ratio [5] of the same molecule?
A: Its selectivity ratio is greater than 193.

Q: And the “Ratio EC50” value [6]?
A: Its value is 1.5.

Q: For `COc1cc2c(c3oc4ccccc4/c(=N\O)c13)[C@@H](OC(=O)C13CCC(C)(C(=O)O1)C3(C)C)[C@@H](OC(=O)C13CCC(C)(C(=O)O1)C3(C)C)C(C)(C)O2` (stereo partly drawn), which EC50 [1] is on record?
A: The EC50 was 120 nM.

Q: And the CC50 [2]?
A: The CC50 was greater than 13900 nM.

Q: And the selectivity ratio [3]?
A: Its selectivity ratio is greater than 118.

Q: What does the source list for `COc1cc2c(c3oc4c(C)cccc4c(=O)c13)[C@@H](OC(=O)C13CCC(C)(C(=O)O1)C3(C)C)[C@@H](OC(=O)C13CCC(C)(C(=O)O1)C3(C)C)C(C)(C)O2` (stereo partly drawn)?
A: EC50 [1]: 1520 nM; CC50 [2]: 4320 nM; selectivity ratio [3]: 2.84

Q: Which EC50 [1] does the source give for `COc1cc2c(c3oc4cc(C)ccc4c(=O)c13)[C@@H](OC(=O)C13CCC(C)(C(=O)O1)C3(C)C)[C@@H](OC(=O)C13CCC(C)(C(=O)O1)C3(C)C)C(C)(C)O2` (stereo partly drawn) here?
A: The EC50 was 95 nM.

Q: And the CC50 [2]?
A: Its CC50 is greater than 14000 nM.

Q: What about the selectivity ratio [3] of the same molecule?
A: The selectivity ratio was greater than 147.

Q: And the EC50 [4]?
A: The EC50 was 363 nM.

Q: And the selectivity ratio [5]?
A: The selectivity ratio was greater than 38.6.

Q: Which EC50 [1] does the source give for `COc1cc2c(c3oc4ccc(C)cc4c(=O)c13)[C@@H](OC(=O)C13CCC(C)(C(=O)O1)C3(C)C)[C@@H](OC(=O)C13CCC(C)(C(=O)O1)C3(C)C)C(C)(C)O2` (stereo partly drawn) here?
A: The EC50 was 65 nM.

Q: And the CC50 [2]?
A: Its CC50 is 11400 nM.

Q: What about the selectivity ratio [3] of the same molecule?
A: The selectivity ratio was 175.

Q: And the EC50 [4]?
A: The EC50 was 81 nM.

Q: And the selectivity ratio [5]?
A: Its selectivity ratio is 141.

Q: Which EC50 [1] does the source give for `COc1cc2c(c3oc4cccc(C)c4c(=O)c13)[C@@H](OC(=O)C13CCC(C)(C(=O)O1)C3(C)C)[C@@H](OC(=O)C13CCC(C)(C(=O)O1)C3(C)C)C(C)(C)O2` (stereo partly drawn) here?
A: The EC50 was 150 nM.

Q: What about the CC50 [2] of the same molecule?
A: The CC50 was 11600 nM.

Q: And the selectivity ratio [3]?
A: Its selectivity ratio is 77.3.

Q: And the EC50 [4]?
A: The EC50 was 370 nM.

Q: And the selectivity ratio [5]?
A: The selectivity ratio was 31.4.

Q: For `COc1ccc2c(=O)c3c(OC)cc4c(c3oc2c1)[C@@H](OC(=O)C12CCC(C)(C(=O)O1)C2(C)C)[C@@H](OC(=O)C12CCC(C)(C(=O)O1)C2(C)C)C(C)(C)O4` (stereo partly drawn), which EC50 [1] is on record?
A: The EC50 was 362 nM.

Q: What about the CC50 [2] of the same molecule?
A: The CC50 was greater than 13700 nM.

Q: What about the selectivity ratio [3] of the same molecule?
A: Its selectivity ratio is greater than 37.8.

Q: For `COc1ccc2oc3c4c(cc(OC)c3c(=O)c2c1)OC(C)(C)[C@H](OC(=O)C12CCC(C)(C(=O)O1)C2(C)C)[C@@H]4OC(=O)C12CCC(C)(C(=O)O1)C2(C)C` (stereo partly drawn), which EC50 [1] is on record?
A: Its EC50 is 120 nM.

Q: And the CC50 [2]?
A: The CC50 was 10800 nM.

Q: And the selectivity ratio [3]?
A: The selectivity ratio was 88.8.

Q: What about the EC50 [4] of the same molecule?
A: Its EC50 is 420 nM.

Q: And the selectivity ratio [5]?
A: Its selectivity ratio is 25.7.

Q: What does the source list for `COc1cccc2oc3c4c(cc(OC)c3c(=O)c12)OC(C)(C)[C@H](OC(=O)C12CCC(C)(C(=O)O1)C2(C)C)[C@@H]4OC(=O)C12CCC(C)(C(=O)O1)C2(C)C` (stereo partly drawn)?
A: EC50 [1]: 1700 nM; CC50 [2]: 11600 nM; selectivity ratio [3]: 6.83

Q: For `COc1cc(C)c2c(=O)c3c(OC)cc4c(c3oc2c1)[C@@H](OC(=O)C12CCC(C)(C(=O)O1)C2(C)C)[C@@H](OC(=O)C12CCC(C)(C(=O)O1)C2(C)C)C(C)(C)O4` (stereo partly drawn), which EC50 [1] is on record?
A: Its EC50 is 140 nM.

Q: And the CC50 [2]?
A: The CC50 was greater than 26800 nM.

Q: And the selectivity ratio [3]?
A: The selectivity ratio was greater than 192.

Q: For `COc1cc2c(c3oc4cccc(O)c4c(=O)c13)[C@@H](OC(=O)C13CCC(C)(C(=O)O1)C3(C)C)[C@@H](OC(=O)C13CCC(C)(C(=O)O1)C3(C)C)C(C)(C)O2` (stereo partly drawn), which EC50 [1] is on record?
A: Its EC50 is 330 nM.

Q: What about the CC50 [2] of the same molecule?
A: Its CC50 is 8100 nM.

Q: And the selectivity ratio [3]?
A: Its selectivity ratio is 24.5.

Q: For `COc1cc2c(c3oc4c(F)cccc4c(=O)c13)[C@@H](OC(=O)C13CCC(C)(C(=O)O1)C3(C)C)[C@@H](OC(=O)C13CCC(C)(C(=O)O1)C3(C)C)C(C)(C)O2` (stereo partly drawn), which EC50 [1] is on record?
A: The EC50 was 230 nM.

Q: What about the CC50 [2] of the same molecule?
A: The CC50 was 7800 nM.

Q: And the selectivity ratio [3]?
A: Its selectivity ratio is 33.9.

Q: Which EC50 [1] does the source give for `COc1cc2c(c3oc4ccc(F)cc4c(=O)c13)[C@@H](OC(=O)C13CCC(C)(C(=O)O1)C3(C)C)[C@@H](OC(=O)C13CCC(C)(C(=O)O1)C3(C)C)C(C)(C)O2` (stereo partly drawn) here?
A: Its EC50 is 100 nM.

Q: What about the CC50 [2] of the same molecule?
A: The CC50 was 26000 nM.

Q: And the selectivity ratio [3]?
A: Its selectivity ratio is 260.

Q: What about the EC50 [4] of the same molecule?
A: Its EC50 is 160 nM.

Q: What about the selectivity ratio [5] of the same molecule?
A: The selectivity ratio was 162.

Q: Which results are given for `COc1cc2c(c3oc4cccc(F)c4c(=O)c13)[C@@H](OC(=O)C13CCC(C)(C(=O)O1)C3(C)C)[C@@H](OC(=O)C13CCC(C)(C(=O)O1)C3(C)C)C(C)(C)O2` (stereo partly drawn)?
A: EC50 [1]: 62 nM; CC50 [2]: > 13900 nM; selectivity ratio [3]: > 224; EC50 [4]: 65 nM; selectivity ratio [5]: > 214

Q: With `COc1cc2c(c3oc4ccc(Br)cc4c(=O)c13)[C@@H](OC(=O)C13CCC(C)(C(=O)O1)C3(C)C)[C@@H](OC(=O)C13CCC(C)(C(=O)O1)C3(C)C)C(C)(C)O2` (stereo partly drawn) as the molecule, how does the EC50 [1] read?
A: Its EC50 is 1470 nM.

Q: What about the CC50 [2] of the same molecule?
A: The CC50 was 9230 nM.

Q: And the selectivity ratio [3]?
A: The selectivity ratio was 6.83.

Q: Which results are given for `COc1cc2c(c3oc4ccc(CBr)cc4c(=O)c13)[C@@H](OC(=O)C13CCC(C)(C(=O)O1)C3(C)C)[C@@H](OC(=O)C13CCC(C)(C(=O)O1)C3(C)C)C(C)(C)O2` (stereo partly drawn)?
A: EC50 [1]: 4530 nM; CC50 [2]: > 25200 nM; selectivity ratio [3]: > 5.55

Q: Which results are given for `CC1(C)Oc2ccc3c(=O)c4ccccc4oc3c2[C@@H](OC(=O)C23CCC(C)(C(=O)O2)C3(C)C)[C@H]1OC(=O)C12CCC(C)(C(=O)O1)C2(C)C` (stereo partly drawn)?
A: EC50 [1]: 308 nM; CC50 [2]: > 29800 nM; selectivity ratio [3]: > 96.8; EC50 [4]: 546 nM; selectivity ratio [5]: > 54.6

Q: Which results are given for `Cc1cc(=O)c2c(C)cc3c(c2o1)[C@@H](OC(=O)C12CCC(C)(C(=O)O1)C2(C)C)[C@@H](OC(=O)C12CCC(C)(C(=O)O1)C2(C)C)C(C)(C)O3` (stereo partly drawn)?
A: EC50 [7]: 36 nM; EC50 [8]: 490 nM

Q: Which EC50 [7] does the source give for `CCc1cc(=O)c2ccc3c(c2o1)[C@@H](OC(=O)C12CCC(C)(C(=O)O1)C2(C)C)[C@@H](OC(=O)C12CCC(C)(C(=O)O1)C2(C)C)C(C)(C)O3` (stereo partly drawn) here?
A: The EC50 was 70 nM.

Q: What about the EC50 [8] of the same molecule?
A: The EC50 was 110 nM.

Q: What about the EC50 [1] of the same molecule?
A: The EC50 was 89 nM.

Q: What about the CC50 [2] of the same molecule?
A: Its CC50 is 12100 nM.

Q: And the selectivity ratio [3]?
A: The selectivity ratio was 136.

Q: What about the EC50 [4] of the same molecule?
A: Its EC50 is 110 nM.

Q: And the selectivity ratio [5]?
A: The selectivity ratio was 110.

Source: ChEMBL document CHEMBL1926665, “Anti-AIDS agents 85. Design, synthesis, and evaluation of 1R,2R-dicamphanoyl-3,3-dimethyldihydropyrano-[2,3-c]xanthen-7(1H)-one (DCX) derivatives as novel anti-HIV agents” (Eur J Med Chem, 2012)
